{
  "source": "ChEMBL document CHEMBL1152280",
  "about": "(J Med Chem, 2008)",
  "key": {"Mus musculus": {"species": "Mus musculus", "assay": "Toxicity in C57BL/6 mouse assessed as effect on body weight after 5 days", "type": "organism-based", "conditions": "in vivo, 120 h"}, "[1]": {"assay": "Stability in presence of DPP4 assessed as peptide degradation after 24 hrs by HPLC", "type": "ADME", "method_in_brief": "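Peptides (10 μM) incubated with DPP IV (20 units/L, activity calibrated on Gly-Pro-p-nitroanilide at 410 nm) in 50 mM Tris·HCl, 1 mM EDTA, pH 7.6, 37 °C, sampled over 200 min and up to 24 h. Samples were quenched in 0.2% TFA and run on C18 RP-HPLC (CH3CN/H2O/0.1% TFA, 230 nm). First-order k was fitted from ln[A] versus time, and fragments were identified by ESI-MS.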"}},
  "note": "Where a SMILES comes first, the peptide text is derived from it. [ ]: non-standard residue; d: D form. Leu(5,5,5,5',5',5'-F6) = N[C@@H](CC(C(F)(F)F)C(F)(F)F)C(=O)O",
  "data": [
    {"smiles": "CC[C@H](C)[C@H](NC(=O)[C@H](Cc1ccccc1)NC(=O)[C@H](CCC(=O)O)NC(=O)[C@H](CCCCN)NC(=O)[C@H](C)NC(=O)[C@H](C)NC(=O)[C@H](CCC(N)=O)NC(=O)CNC(=O)[C@H](CCC(=O)O)NC(=O)[C@H](CC(C)C)NC(=O)[C@H](Cc1ccc(O)cc1)NC(=O)[C@H](CO)NC(=O)[C@H](CO)NC(=O)[C@@H](NC(=O)[C@H](CC(=O)O)NC(=O)[C@H](CO)NC(=O)[C@@H](NC(=O)[C@H](Cc1ccccc1)NC(=O)[C@@H](NC(=O)CNC(=O)[C@H](CC(C(F)(F)F)C(F)(F)F)NC(=O)[C@H](CC(C(F)(F)F)C(F)(F)F)NC(=O)[C@@H](N)Cc1cnc[nH]1)[C@@H](C)O)[C@@H](C)O)C(C)C)C(=O)N[C@@H](C)C(=O)N[C@@H](Cc1c[nH]c2ccccc12)C(=O)N[C@@H](CC(C)C)C(=O)N[C@H](C(=O)N[C@@H](CCCCN)C(=O)NCC(=O)N[C@@H](CCCNC(=N)N)C(N)=O)C(C)C", "values": [
      {"measurement": "Activity", "setting": "Mus musculus", "value": "Non-toxic"},
      {"measurement": "Stability", "setting": "[1]", "value": "Stable"}
    ]},
    {"smiles": "CC[C@H](C)[C@H](NC(=O)[C@H](CC(C(F)(F)F)C(F)(F)F)NC(=O)[C@H](CCC(=O)O)NC(=O)[C@H](CCCCN)NC(=O)[C@H](C)NC(=O)[C@H](C)NC(=O)[C@H](CCC(N)=O)NC(=O)CNC(=O)[C@H](CCC(=O)O)NC(=O)[C@H](CC(C)C)NC(=O)[C@H](Cc1ccc(O)cc1)NC(=O)[C@H](CO)NC(=O)[C@H](CO)NC(=O)[C@@H](NC(=O)[C@H](CC(=O)O)NC(=O)[C@H](CO)NC(=O)[C@@H](NC(=O)[C@H](Cc1ccccc1)NC(=O)[C@@H](NC(=O)CNC(=O)[C@H](CCC(=O)O)NC(=O)[C@H](C)NC(=O)[C@@H](N)Cc1cnc[nH]1)[C@@H](C)O)[C@@H](C)O)C(C)C)C(=O)N[C@@H](C)C(=O)N[C@@H](Cc1c[nH]c2ccccc12)C(=O)N[C@@H](CC(C)C)C(=O)N[C@H](C(=O)N[C@@H](CCCCN)C(=O)NCC(=O)N[C@@H](CCCN=C(N)N)C(=O)O)C(C)C", "values": [
      {"measurement": "Activity", "setting": "Mus musculus", "value": "Non-toxic"}
    ]},
    {"smiles": "CC(C)C[C@H](NC(=O)[C@H](Cc1ccc(O)cc1)NC(=O)[C@H](CO)NC(=O)[C@H](CO)NC(=O)[C@@H](NC(=O)[C@H](CC(=O)O)NC(=O)[C@H](CO)NC(=O)[C@@H](NC(=O)[C@H](Cc1ccccc1)NC(=O)[C@@H](NC(=O)CNC(=O)[C@H](CCC(=O)O)NC(=O)[C@H](C)NC(=O)[C@@H](N)Cc1cnc[nH]1)[C@@H](C)O)[C@@H](C)O)C(C)C)C(=O)N[C@@H](CCC(=O)O)C(=O)NCC(=O)N[C@@H](CCC(N)=O)C(=O)N[C@@H](C)C(=O)N[C@@H](C)C(=O)N[C@@H](CCCCN)C(=O)N[C@@H](CCC(=O)O)C(=O)N[C@@H](Cc1ccccc1)C(=O)N[C@@H](CC(C(F)(F)F)C(F)(F)F)C(=O)N[C@@H](C)C(=O)N[C@@H](Cc1c[nH]c2ccccc12)C(=O)N[C@@H](CC(C)C)C(=O)N[C@H](C(=O)N[C@@H](CCCCN)C(=O)NCC(=O)N[C@@H](CCCNC(=N)N)C(N)=O)C(C)C", "values": [
      {"measurement": "Activity", "setting": "Mus musculus", "value": "Non-toxic"}
    ]},
    {"smiles": "CC[C@H](C)[C@H](NC(=O)[C@H](Cc1ccccc1)NC(=O)[C@H](CCC(=O)O)NC(=O)[C@H](CCCCN)NC(=O)[C@H](C)NC(=O)[C@H](C)NC(=O)[C@H](CCC(N)=O)NC(=O)CNC(=O)[C@H](CCC(=O)O)NC(=O)[C@H](CC(C)C)NC(=O)[C@H](Cc1ccc(O)cc1)NC(=O)[C@H](CO)NC(=O)[C@H](CO)NC(=O)[C@@H](NC(=O)[C@H](CC(=O)O)NC(=O)[C@H](CO)NC(=O)[C@@H](NC(=O)[C@H](Cc1ccccc1)NC(=O)[C@@H](NC(=O)CNC(=O)[C@H](CCC(=O)O)NC(=O)[C@H](CC(C(F)(F)F)C(F)(F)F)NC(=O)[C@@H](N)Cc1cnc[nH]1)[C@@H](C)O)[C@@H](C)O)C(C)C)C(=O)N[C@@H](C)C(=O)N[C@@H](Cc1c[nH]c2ccccc12)C(=O)N[C@@H](CC(C)C)C(=O)N[C@H](C(=O)N[C@@H](CCCCN)C(=O)NCC(=O)N[C@@H](CCCNC(=N)N)C(N)=O)C(C)C", "values": [
      {"measurement": "Activity", "setting": "Mus musculus", "value": "Non-toxic"},
      {"measurement": "Stability", "setting": "[1]", "value": "Stable"}
    ]},
    {"smiles": "CC[C@H](C)[C@H](NC(=O)[C@H](Cc1ccccc1)NC(=O)[C@H](CCC(=O)O)NC(=O)[C@H](CCCCN)NC(=O)[C@H](C)NC(=O)[C@H](C)NC(=O)[C@H](CCC(N)=O)NC(=O)CNC(=O)[C@H](CCC(=O)O)NC(=O)[C@H](CC(C)C)NC(=O)[C@H](Cc1ccc(O)cc1)NC(=O)[C@H](CO)NC(=O)[C@H](CO)NC(=O)[C@@H](NC(=O)[C@H](CC(=O)O)NC(=O)[C@H](CO)NC(=O)[C@@H](NC(=O)[C@H](Cc1ccccc1)NC(=O)[C@@H](NC(=O)CNC(=O)[C@H](CCC(=O)O)NC(=O)[C@H](C)NC(=O)[C@@H](N)Cc1cnc[nH]1)[C@@H](C)O)[C@@H](C)O)C(C)C)C(=O)N[C@@H](C)C(=O)N[C@@H](Cc1c[nH]c2ccccc12)C(=O)N[C@@H](CC(C(F)(F)F)C(F)(F)F)C(=O)N[C@H](C(=O)N[C@@H](CCCCN)C(=O)NCC(=O)N[C@@H](CCCNC(=N)N)C(N)=O)C(C)C", "values": [
      {"measurement": "Activity", "setting": "Mus musculus", "value": "Non-toxic"}
    ]},
    {"smiles": "CC[C@H](C)[C@H](NC(=O)[C@H](Cc1ccccc1)NC(=O)[C@H](CCC(=O)O)NC(=O)[C@H](CCCCN)NC(=O)[C@H](C)NC(=O)[C@H](C)NC(=O)[C@H](CCC(N)=O)NC(=O)CNC(=O)[C@H](CCC(=O)O)NC(=O)[C@H](CC(C)C)NC(=O)[C@H](Cc1ccc(O)cc1)NC(=O)[C@H](CO)NC(=O)[C@H](CO)NC(=O)[C@@H](NC(=O)[C@H](CC(=O)O)NC(=O)[C@H](CO)NC(=O)[C@@H](NC(=O)[C@H](Cc1ccccc1)NC(=O)[C@@H](NC(=O)[C@H](CC(C(F)(F)F)C(F)(F)F)NC(=O)[C@H](CCC(=O)O)NC(=O)[C@H](C)NC(=O)[C@@H](N)Cc1cnc[nH]1)[C@@H](C)O)[C@@H](C)O)C(C)C)C(=O)N[C@@H](C)C(=O)N[C@@H](Cc1c[nH]c2ccccc12)C(=O)N[C@@H](CC(C)C)C(=O)N[C@H](C(=O)N[C@@H](CCCCN)C(=O)NCC(=O)N[C@@H](CCCN=C(N)N)C(N)=O)C(C)C", "values": [
      {"measurement": "Activity", "setting": "Mus musculus", "value": "Non-toxic"}
    ]},
    {"smiles": "CC[C@H](C)[C@H](NC(=O)[C@H](Cc1ccccc1)NC(=O)[C@H](CCC(=O)O)NC(=O)[C@H](CCCCN)NC(=O)[C@H](C)NC(=O)[C@H](C)NC(=O)[C@H](CCC(N)=O)NC(=O)CNC(=O)[C@H](CCC(=O)O)NC(=O)CNC(=O)[C@H](CC(C)C)NC(=O)[C@H](Cc1ccc(O)cc1)NC(=O)[C@H](CO)NC(=O)[C@H](CO)NC(=O)[C@@H](NC(=O)[C@H](CC(=O)O)NC(=O)[C@H](CO)NC(=O)[C@@H](NC(=O)[C@H](Cc1ccccc1)NC(=O)[C@@H](NC(=O)CNC(=O)[C@H](CC(C(F)(F)F)C(F)(F)F)NC(=O)[C@H](C)NC(=O)[C@@H](N)Cc1cnc[nH]1)[C@@H](C)O)[C@@H](C)O)C(C)C)C(=O)N[C@@H](C)C(=O)N[C@@H](Cc1c[nH]c2ccccc12)C(=O)N[C@@H](CC(C)C)C(=O)N[C@H](C(=O)N[C@@H](CCCCN)C(=O)NCC(=O)N[C@@H](CCCNC(=N)N)C(N)=O)C(C)C", "note": "(H-HA[Leu(5,5,5,5',5',5'-F6)]GTFTSDVSSYLGEGQAAKEFIAWLVKGR-NH2)", "values": [
      {"measurement": "Activity", "setting": "Mus musculus", "value": "Non-toxic"}
    ]}
  ]
}
